Measured values taken from ChEMBL document CHEMBL3627671, “Novel derivatives of nitro-substituted salicylic acids: Synthesis, antimicrobial activity and cytotoxicity” (Bioorg Med Chem, 2015).
In brackets after ≈: the same amount, converted by molar mass.

Experiments:
Type in all cases: functional
[1] = test system: Escherichia coli; experiment: Antibacterial activity against Escherichia coli CCM4517 after 24 hrs by microdilution broth method; conditions: CCM4517, 24 h
Summary of the method: (§1)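 Mueller-Hinton broth microdilution (modified M07-A07), pH 7.4 (±0.2). Compounds dissolved in DMSO, tested at final 500 to 0.49 µmol/L. Inoculum in sterile water matched to 0.5 McFarland. Incubated in the dark, humid atmosphere, 35 °C, read at 24 and 48 h visually and at 540 nm. MIC taken as ≥95% growth reduction (IC95) versus control.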

[2] = test system: Mycobacterium tuberculosis; experiment: Antimycobacterial activity against Mycobacterium tuberculosis H37Rv 331/88 after 21 days; conditions: H37Rv 331/88, 504 h
[3] = test system: Klebsiella pneumoniae; experiment: Antibacterial activity against Klebsiella pneumoniae D 11750/08 after 48 hrs by microdilution broth method; conditions: D 11750/08, 48 h; summary of the method: as §1
[4] = test system: Mycobacterium kansasii; experiment: Antimycobacterial activity against Mycobacterium kansasii 235/80 after 7 days; conditions: 235/80, 168 h
Summary of the method: (§2)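 Šula's semisynthetic medium micromethod at 37 °C, read after 7, 14 and 21 days. The 1.0 McFarland suspension was diluted 10^-4. MIC determined. 6509/96 is a clinical isolate.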

[5] = test system: Mycobacterium tuberculosis; experiment: Antimycobacterial activity against Mycobacterium tuberculosis H37Rv 331/88 after 14 days; conditions: H37Rv 331/88, 336 h
[6] = test system: Mycobacterium kansasii; experiment: Antimycobacterial activity against Mycobacterium kansasii 235/80 after 14 days; conditions: 235/80, 336 h; summary of the method: as §2
[7] = test system: Staphylococcus epidermidis; experiment: Antibacterial activity against Staphylococcus epidermidis H 6966/08 after 24 hrs by microdilution broth method; conditions: H 6966/08, 24 h; summary of the method: as §1
[8] = test system: Nakaseomyces glabratus; experiment: Antifungal activity against Candida glabrata 20/I after 48 hrs by microdilution broth method
Summary of the method: (§3)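 CLSI M27-A3 broth microdilution in RPMI 1640 with glutamine, buffered to pH 7.0 with MOPS; DMSO diluent. Yeast inoculum 5 × 10^3 ± 0.2 CFU/mL. Moulds grown on Sabouraud agar 3–10 days before spore harvest, final inoculum 0.5-5 × 10^4 CFU/mL, checked in a Bürker chamber. Incubated dark, humid, 35 °C, read at 24 and 48 h visually and at 540 nm. MIC taken as ≥80% (yeasts) or ≥50% (filamentous) growth reduction versus control.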

[9] = test system: Candida tropicalis; experiment: Antifungal activity against Candida tropicalis 156 after 24 hrs by microdilution broth method; conditions: Candida tropicalis, 156, 24 h; summary of the method: as §3
[10] = test system: Lichtheimia corymbifera; experiment: Antifungal activity against Absidia corymbifera 272 after 24 hrs by microdilution broth method; conditions: Lichtheimia corymbifera, 272, 24 h; summary of the method: as §3
[11] = test system: Staphylococcus aureus; experiment: Antibacterial activity against methicillin-resistant Staphylococcus aureus H 5996/08 after 24 hrs by microdilution broth method; conditions: H 5996/08, 24 h
[12] = test system: Mycobacterium kansasii; experiment: Antimycobacterial activity against Mycobacterium kansasii 235/80 after 21 days; conditions: 235/80, 504 h; summary of the method: as §2
[13] = test system: Escherichia coli; experiment: Antibacterial activity against Escherichia coli CCM4517 after 48 hrs by microdilution broth method; conditions: CCM4517, 48 h; summary of the method: as §1
[14] = test system: Trichophyton mentagrophytes; experiment: Antifungal activity against Trichophyton mentagrophytes 445 after 24 hrs by microdilution broth method; conditions: Trichophyton mentagrophytes, 445, 24 h
[15] = test system: Enterococcus sp.; experiment: Antibacterial activity against Enterococcus sp. J 14365/08 after 48 hrs by microdilution broth method; conditions: J 14365/08, 48 h; summary of the method: as §1
[16] = test system: Pichia kudriavzevii; experiment: Antifungal activity against Candida krusei E28 after 48 hrs by microdilution broth method; conditions: E28, 48 h; summary of the method: as §3
[17] = test system: Trichophyton mentagrophytes; experiment: Antifungal activity against Trichophyton mentagrophytes 445 after 48 hrs by microdilution broth method; conditions: Trichophyton mentagrophytes, 445, 48 h
[18] = test system: Staphylococcus aureus; experiment: Antibacterial activity against Staphylococcus aureus CCM 4516/08 after 48 hrs by microdilution broth method; conditions: CCM 4516/08, 48 h
[19] = test system: Staphylococcus aureus; experiment: Antibacterial activity against Staphylococcus aureus CCM 4516/08 after 24 hrs by microdilution broth method; conditions: CCM 4516/08, 24 h
[20] = test system: Trichosporon asahii; experiment: Antifungal activity against Trichosporon asahii 1188 after 24 hrs by microdilution broth method; conditions: Trichosporon asahii, 1188, 24 h; summary of the method: as §3
[21] = test system: Mycobacterium avium; experiment: Antimycobacterial activity against Mycobacterium avium 330/80 after 14 days; conditions: 330/80, 336 h
[22] = test system: Pseudomonas aeruginosa; experiment: Antibacterial activity against Pseudomonas aeruginosa CCM 1961 after 24 hrs by microdilution broth method; conditions: CCM 1961, 24 h; summary of the method: as §1
[23] = test system: Staphylococcus aureus; experiment: Antibacterial activity against methicillin-resistant Staphylococcus aureus H 5996/08 after 48 hrs by microdilution broth method; conditions: H 5996/08, 48 h
[24] = test system: Pichia kudriavzevii; experiment: Antifungal activity against Candida krusei E28 after 24 hrs by microdilution broth method; conditions: E28, 24 h; summary of the method: as §3
[25] = test system: Mycobacterium avium; experiment: Antimycobacterial activity against Mycobacterium avium 330/80 after 21 days; conditions: 330/80, 504 h
[26] = test system: Mycobacterium kansasii; experiment: Antimycobacterial activity against Mycobacterium kansasii 6509/96 after 21 days; conditions: 6509/96, 504 h; summary of the method: as §2
[27] = test system: Klebsiella pneumoniae; experiment: Antibacterial activity against Klebsiella pneumoniae D 11750/08 after 24 hrs by microdilution broth method; conditions: D 11750/08, 24 h; summary of the method: as §1
[28] = test system: Candida tropicalis; experiment: Antifungal activity against Candida tropicalis 156 after 48 hrs by microdilution broth method; conditions: Candida tropicalis, 156, 48 h; summary of the method: as §3
[29] = test system: Candida albicans; experiment: Antifungal activity against Candida albicans ATCC 44859 after 24 hrs by microdilution broth method; conditions: ATCC 44859, 24 h; summary of the method: as §3
[30] = test system: Klebsiella pneumoniae; experiment: Antibacterial activity against ESBL-positive Klebsiella pneumoniae J 14368/08 after 24 hrs by microdilution broth method; conditions: J 14368/08, 24 h; summary of the method: as §1
[31] = test system: Pseudomonas aeruginosa; experiment: Antibacterial activity against Pseudomonas aeruginosa CCM 1961 after 48 hrs by microdilution broth method; conditions: CCM 1961, 48 h; summary of the method: as §1
[32] = test system: Aspergillus fumigatus; experiment: Antifungal activity against Aspergillus fumigatus 231 after 24 hrs by microdilution broth method; conditions: Aspergillus fumigatus, 231, 24 h; summary of the method: as §3
[33] = test system: Nakaseomyces glabratus; experiment: Antifungal activity against Candida glabrata 20/I after 24 hrs by microdilution broth method; summary of the method: as §3
[34] = test system: Candida albicans; experiment: Antifungal activity against Candida albicans ATCC 44859 after 48 hrs by microdilution broth method; conditions: ATCC 44859, 48 h; summary of the method: as §3
[35] = test system: Klebsiella pneumoniae; experiment: Antibacterial activity against ESBL-positive Klebsiella pneumoniae J 14368/08 after 48 hrs by microdilution broth method; conditions: J 14368/08, 48 h; summary of the method: as §1
[36] = test system: Mycobacterium kansasii; experiment: Antimycobacterial activity against Mycobacterium kansasii 6509/96 after 7 days; conditions: 6509/96, 168 h; summary of the method: as §2
[37] = test system: Staphylococcus epidermidis; experiment: Antibacterial activity against Staphylococcus epidermidis H 6966/08 after 48 hrs by microdilution broth method; conditions: H 6966/08, 48 h; summary of the method: as §1
[38] = test system: Enterococcus sp.; experiment: Antibacterial activity against Enterococcus sp. J 14365/08 after 24 hrs by microdilution broth method; conditions: J 14365/08, 24 h; summary of the method: as §1
[39] = test system: Lichtheimia corymbifera; experiment: Antifungal activity against Absidia corymbifera 272 after 48 hrs by microdilution broth method; conditions: Lichtheimia corymbifera, 272, 48 h; summary of the method: as §3
[40] = test system: Trichosporon asahii; experiment: Antifungal activity against Trichosporon asahii 1188 after 48 hrs by microdilution broth method; conditions: Trichosporon asahii, 1188, 48 h; summary of the method: as §3
[41] = test system: Aspergillus fumigatus; experiment: Antifungal activity against Aspergillus fumigatus 231 after 48 hrs by microdilution broth method; conditions: Aspergillus fumigatus, 231, 48 h; summary of the method: as §3
[42] = test system: Mycobacterium kansasii; experiment: Antimycobacterial activity against Mycobacterium kansasii 6509/96 after 14 days; conditions: 6509/96, 336 h; summary of the method: as §2

## O=C(Nc1cccc(I)c1)c1cc([N+](=O)[O-])ccc1O
[1]
  MIC: > 500 µM
[2]
  MIC: 16 µM (≈ 6.15 µg/mL)
[3]
  MIC: > 500 µM
[4]
  MIC: 16 µM (≈ 6.15 µg/mL)
[5]
  MIC: 16 µM (≈ 6.15 µg/mL)
[6]
  MIC: 32 µM (≈ 12.3 µg/mL)
[7]
  MIC: 31.2 µM (≈ 12 µg/mL)
[8]
  MIC: 500 µM (≈ 192 µg/mL)
[9]
  MIC: 500 µM (≈ 192 µg/mL)
[10]
  MIC: 500 µM (≈ 192 µg/mL)
[11]
  MIC: 31.2 µM (≈ 12 µg/mL)
[12]
  MIC: 62.5 µM (≈ 24 µg/mL)
[13]
  MIC: > 500 µM
[14]
  MIC: 125 µM (≈ 48 µg/mL)
[15]
  MIC: > 500 µM
[16]
  MIC: 500 µM (≈ 192 µg/mL)
[17]
  MIC: 125 µM (≈ 48 µg/mL)
[18]
  MIC: 31.2 µM (≈ 12 µg/mL)
[19]
  MIC: 31.2 µM (≈ 12 µg/mL)
[20]
  MIC: 250 µM (≈ 96 µg/mL)
[21]
  MIC: 125 µM (≈ 48 µg/mL)
[22]
  MIC: > 500 µM
[23]
  MIC: 31.2 µM (≈ 12 µg/mL)
[24]
  MIC: 500 µM (≈ 192 µg/mL)
[25]
  MIC: 125 µM (≈ 48 µg/mL)
[26]
  MIC: 62.5 µM (≈ 24 µg/mL)
[27]
  MIC: > 500 µM
[28]
  MIC: 500 µM (≈ 192 µg/mL)
[29]
  MIC: 500 µM (≈ 192 µg/mL)
[30]
  MIC: > 500 µM
[31]
  MIC: > 500 µM
[32]
  MIC: 250 µM (≈ 96 µg/mL)
[33]
  MIC: 500 µM (≈ 192 µg/mL)
[34]
  MIC: > 500 µM
[35]
  MIC: > 500 µM
[36]
  MIC: 32 µM (≈ 12.3 µg/mL)
[37]
  MIC: 31.2 µM (≈ 12 µg/mL)
[38]
  MIC: 250 µM (≈ 96 µg/mL)
[39]
  MIC: > 500 µM
[40]
  MIC: 500 µM (≈ 192 µg/mL)
[41]
  MIC: 250 µM (≈ 96 µg/mL)
[42]
  MIC: 62.5 µM (≈ 24 µg/mL)

## O=C(Nc1cccc(Cl)c1)c1ccc([N+](=O)[O-])cc1O
[1]
  MIC: > 500 µM
[2]
  MIC: 16 µM (≈ 4.68 µg/mL)
[3]
  MIC: > 500 µM
[4]
  MIC: 8 µM (≈ 2.34 µg/mL)
[5]
  MIC: 8 µM (≈ 2.34 µg/mL)
[6]
  MIC: 16 µM (≈ 4.68 µg/mL)
[7]
  MIC: 7.81 µM (≈ 2.29 µg/mL)
[8]
  MIC: > 500 µM
[9]
  MIC: > 500 µM
[10]
  MIC: 62.5 µM (≈ 18.3 µg/mL)
[11]
  MIC: 7.81 µM (≈ 2.29 µg/mL)
[12]
  MIC: 16 µM (≈ 4.68 µg/mL)
[13]
  MIC: > 500 µM
[14]
  MIC: 62.5 µM (≈ 18.3 µg/mL)
[15]
  MIC: > 500 µM
[16]
  MIC: 125 µM (≈ 36.6 µg/mL)
[17]
  MIC: 62.5 µM (≈ 18.3 µg/mL)
[18]
  MIC: 15.6 µM (≈ 4.57 µg/mL)
[19]
  MIC: 7.81 µM (≈ 2.29 µg/mL)
[20]
  MIC: 62.5 µM (≈ 18.3 µg/mL)
[21]
  MIC: 32 µM (≈ 9.37 µg/mL)
[22]
  MIC: > 500 µM
[23]
  MIC: 15.6 µM (≈ 4.57 µg/mL)
[24]
  MIC: 62.5 µM (≈ 18.3 µg/mL)
[25]
  MIC: 62.5 µM (≈ 18.3 µg/mL)
[26]
  MIC: 16 µM (≈ 4.68 µg/mL)
[27]
  MIC: > 500 µM
[28]
  MIC: > 500 µM
[29]
  MIC: > 500 µM
[30]
  MIC: > 500 µM
[31]
  MIC: > 500 µM
[32]
  MIC: 62.5 µM (≈ 18.3 µg/mL)
[33]
  MIC: > 500 µM
[34]
  MIC: > 500 µM
[35]
  MIC: > 500 µM
[36]
  MIC: 16 µM (≈ 4.68 µg/mL)
[37]
  MIC: 15.6 µM (≈ 4.57 µg/mL)
[38]
  MIC: 500 µM (≈ 146 µg/mL)
[39]
  MIC: 250 µM (≈ 73.2 µg/mL)
[40]
  MIC: 125 µM (≈ 36.6 µg/mL)
[41]
  MIC: 125 µM (≈ 36.6 µg/mL)
[42]
  MIC: 16 µM (≈ 4.68 µg/mL)
